Compounds with a hit are over-represented: about 3.5% of the library has one in this group of screens.
MrgX1 ag: activates human MrgX1 receptor signaling; Q96LB2; 310,000 compounds, 0.44% hits; MrgX1-HEK293 cells, Fluo-4 calcium fluorescence, agonist mode; hits give high values; B-score at 10 µM; AID 588627;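 active = calcium response B-score plate-corrected fluorescence ratio at least 3 library SD, with starting fluorescence B-score inside 5 SD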
Target sequence (Q96LB2 whole entry, looked up): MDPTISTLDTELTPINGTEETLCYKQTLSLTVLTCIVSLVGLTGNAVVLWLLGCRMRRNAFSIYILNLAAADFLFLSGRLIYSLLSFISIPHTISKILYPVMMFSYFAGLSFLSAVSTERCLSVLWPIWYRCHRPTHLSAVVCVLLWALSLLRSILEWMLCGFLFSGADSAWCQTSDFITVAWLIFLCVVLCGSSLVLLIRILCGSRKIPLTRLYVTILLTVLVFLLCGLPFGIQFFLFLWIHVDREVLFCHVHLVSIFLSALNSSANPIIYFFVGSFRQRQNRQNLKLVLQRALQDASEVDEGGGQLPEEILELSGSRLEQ
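Test system: HEK293 cells stably expressing human MrgX1 receptor; amount: 15,000 cells per well; doses: compound delivered in addition one of three; times: overnight plating before 1 h dye loading; detection: Fluo-4 NW calcium-flux fluorescence, kinetic read; read-out basis: B-scored fluorescence response ratio; controls: positive and negative controls per plate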
MrgX1 allo act: allosterically activates human MrgX1 receptor signaling. Q96LB2. MrgX1-HEK293, Fluo-4 calcium flux, FDSS; hits give high values. B-score at 10 µM. 310,000 compounds, 0.63% hits;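 active = plate-corrected calcium response at least 3 library SD above typical, normal starting fluorescence, not activating the receptor alone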;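 also: compound read alongside a low EC10 to EC30 dose of BAM8-22 agonist; peak minus trough fluorescence over baseline measured at the second addition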
RGS4 inh: inhibitors of human RGS4. P49798. HEK293 M3R/RGS4 inducible, Fluo-4 calcium flux; hits give high values; triggered by carbachol at its EC20. B-score at 10 µM. 310,000 compounds, 0.45% hits;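 active = B-score, a plate-corrected calcium signal, over three deviations above library mean, with baseline fluorescence within five deviations of library mean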;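 also: RGS4 expression induced by doxycycline in cells with stable M3 receptor; B-score is computed from the integrated fluorescence ratio over baseline after carbachol; higher B-score means a larger calcium signal and so more RGS4 inhibition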
Target sequence (P49798 whole entry, looked up): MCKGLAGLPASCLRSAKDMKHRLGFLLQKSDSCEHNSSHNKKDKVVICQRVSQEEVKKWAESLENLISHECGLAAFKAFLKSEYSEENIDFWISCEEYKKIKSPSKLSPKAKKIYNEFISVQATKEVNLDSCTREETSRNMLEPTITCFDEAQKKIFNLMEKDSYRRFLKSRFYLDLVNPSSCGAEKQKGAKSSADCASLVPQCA
MrgX1 antagonist: human MrgX1 receptor antagonism, primary screen; Q96LB2; MRGX1-HEK293 calcium flux, Fluo-4, BAM8-22 antagonism; hits give low values; B-score at 10 µM; 310,000 compounds, 1.3% hits;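 active = calcium-response B-score plate-corrected more than 3 library SD below zero, starting fluorescence within 5 deviations, no agonist response on first addition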;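 also: peak minus trough fluorescence over baseline after final BAM8-22 challenge near maximal dose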
RGS4 act: RGS4 potentiation or activation. HEK293 M3R/inducible RGS4, carbachol calcium flux Fluo4; hits give low values. B-score at 10 µM. 310,000 compounds, 0.92% hits. AID 463111;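 active = B-score of the integrated calcium signal more than 4 SD below the library mean, with starting fluorescence not abnormally high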;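 also: negative B-score means reduced calcium response which marks RGS4 activation or potentiation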
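Reagent: ECmax carbachol challenge; Test system: M3R-expressing HEK293 line, RGS4 induced by doxycycline; Schedule: overnight RGS4 induction, 30 min dye load 37 °C, 20 min compound RT; Detection: calcium dye Fluo4 fluorescence; Read-out: Agonist-evoked peak-minus-minimum fluorescence over baseline, integrated ratio, B score.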
RGS4 block valid: validation of RGS4 inhibitors | shares compounds with RGS4 inh | HEK293 M3R/RGS4, carbachol calcium Fluo-4 fluorescence; carbachol added at its EC20; 0 = buffer wells, 100 = carbachol control | calcium response, % at 10 µM | 1,700 compounds, 65% hits;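 active = duplicate-averaged calcium response above the buffer-only control mean plus 5 SD of those controls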;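 also: integrated fluorescence ratio F max minus min over baseline F0; higher response in RGS4-induced cells means RGS4 inhibition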
RGS4 uninduced: non-induced cell nonspecific activity of RGS4 inhibitors | 1,900 compounds, 20% hits | AID 493000 | activity (percent), % at 10 µM | HEK293 M3R non-induced, carbachol calcium Fluo-4; submaximal (EC20) carbachol stimulus; buffer wells 0%, carbachol control wells 100% | shares compounds with RGS4 inh; call rule not given here;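 also: RGS4 induction absent so cells express M3R without RGS4; higher means more calcium signal and flags a non-specific hit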
RGS4 inh ctr2: second counter-screen for RGS4 inhibitors: non-induced cells without carbachol; shares compounds with RGS4 inh; 1,900 compounds, 22% hits; HEK293 M3R/RGS4 non-induced, Fluo-4 calcium, no carbachol; normalised: buffer wells 0%, carbachol wells 100%; calcium response (agonist-mode artifact), % at 10 µM;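 active = duplicate-averaged calcium rise in uninduced cells above buffer wells' mean plus 5 SD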
MrgX1 ag confirm: confirmation of human MrgX1 receptor agonists | shares compounds with MrgX1 ag | AID 602412 | MrgX1-HEK293, Fluo-4 calcium fluorescence, FDSS | activation, % at 10 µM | 600 compounds, 78% hits;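 active = calcium signal rise, corrected for plate position, at least 3 library SD high, with starting brightness within 5 such deviations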
MrgX1 allo conf: reconfirmed allosteric activator of human MrgX1 receptor; 1,200 compounds, 13% hits; activation (ratio percentage), % at 10 µM; shares compounds with MrgX1 allo act; MrgX1-HEK293, Fluo-4 calcium fluorescence, FDSS;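 active = ratio at least 3 SD above the weak peptide control, stable starting fluorescence, no direct agonism earlier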;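 also: compound followed by low BAM8-22 agonist challenge near EC20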
HEK293 Ca flux: counter-screen for MrgX1 antagonists: effect in parental HEK293 cells; shares compounds with MrgX1 antagonist; Fluo-4 calcium fluorescence, FDSS; fluorescence ratio F(max-min)/F0 at 10 µM; 4,000 compounds, 2% hits;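 active = duplicate-averaged calcium fluorescence ratio at least three times the standard deviation of buffer wells, a nonspecific response in parental cells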
HEK293 Ca counter: activity in parental HEK293 cells without MrgX1 | shares compounds with MrgX1 antagonist | parental HEK293 calcium flux, Fluo-4 fluorescence ratio; hits give high values | fluorescence ratio F(max-min)/F0 at 10 µM | 4,000 compounds, 0.4% hits | AID 624114;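 active = calcium fluorescence ratio, averaged over duplicates, at least 3 SD of the buffer-well ratio, meaning a nonspecific response in receptor-free cells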;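 also: untransfected parental HEK293 lacking MrgX1 used as counterscreen for MrgX1 allosteric activators; fluorescence change taken during the second addition on a kinetic imager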
HEK293 Ca cntr2: activity in parental HEK293 cells lacking MrgX1 receptor; shares compounds with MrgX1 antagonist; Fluo-4 calcium fluorescence (FDSS); hits give high values; fluorescence ratio F(max-min)/F0 at 10 µM; 4,000 compounds, 8.7% hits; AID 624115;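 active = calcium fluorescence ratio at least three times the spread of buffer wells, meaning a non-specific response in parental cells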
The depositor's hits bear a star; i = inactive; · = no result shown.

SMILES | MrgX1 ag | MrgX1 allo act | RGS4 inh | MrgX1 antagonist | RGS4 act | RGS4 block valid | RGS4 uninduced | RGS4 inh ctr2 | others
CSc1ccc(C#N)cc1NC(=O)c1cccnc1Cl | i | i | i | i | i | · | · | ·
O=c1oc2ccccc2c2c1ncn2CCN1CCOCC1 | i | i | i | i | i | · | · | ·
COc1ccccc1N=Nc1c(C)noc1C | i | i | i | i | i | · | · | ·
COC(CNC(=O)C(=O)NCC1OCCN1C(=O)c1ccc(Cl)cc1)OC (centres undefined) | i | i | i | i | i | · | · | ·
CCOC(=O)c1ccc(N2C(=O)c3n[nH]c(C)c3C2c2ccco2)cc1 (centres undefined) | i | i | i | i | i | · | · | ·
COc1ccc(-c2csc3ncnc(N4CCN(S(=O)(=O)c5ccc(Cl)s5)CC4)c23)cc1 | i | i | i | i | i | · | · | ·
CCOC(=O)c1sc(N2C(=O)C(O)=C(C(=O)c3ccc(C)o3)C2c2cccc([N+](=O)[O-])c2)nc1C (centres undefined) | i | i | 7.34* | i | i | 23.5%* | i | i
O=C1CC(Nc2ccccc2)C(=O)N1Cc1ccccc1 (centres undefined) | i | i | i | i | i | · | · | ·
COc1ccc(CN2CCCN(C)CC2)c(OC)c1C | i | i | i | i | i | · | · | ·
Cn1cc(CNC(=O)C2c3ccccc3Oc3ccccc32)cn1 | i | i | i | i | i | · | · | ·
CC(=O)Nc1ccc(N/C(N)=N/c2nc(C)cc(C)n2)cc1 | i | i | i | i | i | · | · | ·
Oc1ccc(C[C@@H]2CNC(=S)N2CCCCC2CCCCC2)cc1 | i | i | 5.34* | i | i | 18.0%* | i | i
CC(C)NC(=S)N/N=C/c1cc(Br)ccc1O | i | i | 5.76* | i | i | 11.5%* | i | i
CCc1ccc(-c2cc(C(=O)N/N=C/c3c[nH]c4ccccc34)[nH]n2)cc1 | i | i | 4.87* | i | i | i | i | i
O=C(NCc1ccccc1)c1nc2c(nnn2Cc2cccc(Cl)c2)c(=O)[nH]1 | i | i | 4.94* | i | i | 22.5%* | i | i
CN(C)c1ccc(C=C2C(=O)OC(C)(C(C)(C)C)OC2=O)cc1 (centres undefined) | i | i | i | i | i | · | · | ·
Cc1ccc(Nc2nc(N)nc(CN3CCN(Cc4ccc5c(c4)OCO5)CC3)n2)cc1C | · | · | i | · | i | i | i | i
CCOc1cc(/C=C2\C(=O)ON=C2c2ccccc2)cc(Br)c1O | 82.6* | i | i | i | i | i | i | 322.0%* | MrgX1 ag confirm=i;HEK293 Ca flux=i;HEK293 Ca counter=i;HEK293 Ca cntr2=i
Cc1ccc(NC(=O)C(=Cc2ccc(C(=O)O)cc2)C(=O)Nc2ccc(C)cc2C)c(C)c1 | i | i | 10.6* | i | i | 18.5%* | i | i
COc1ccc(C2C(C#N)=C(N)Oc3cc(O)ccc32)cc1Cl (centres undefined) | 48.9* | i | 6.75* | i | i | 20.0%* | 43.0%* | 40.0%* | MrgX1 ag confirm=i;HEK293 Ca flux=i;HEK293 Ca counter=i;HEK293 Ca cntr2=i
CCOC(=O)[C@@H]1[C@H]2COc3cc(OC)ccc3[C@@H]2N2C(=O)N(c3cccc(Cl)c3)C(=O)[C@]12C | i | i | i | i | i | i | i | i
O=C(Nc1nc(-c2ccc(-c3ccccc3)cc2)cs1)C1=COCCO1 | i | i | i | i | i | · | i | i
CCOc1ccc(-c2nc(-c3cccs3)c(CC(=O)O)s2)cc1OC | i | i | i | i | i | · | · | ·
CCOc1cccc(C2C(C(=O)c3ccc(C)o3)=C(O)C(=O)N2Cc2ccccc2)c1 (centres undefined) | · | · | 4.71* | · | i | 16.5%* | i | i
CSc1nc(-c2ccccc2)nn1C(=O)c1ccco1 | i | i | i | i | i | i | i | i
SMILES | MrgX1 ag | MrgX1 allo act | RGS4 inh | MrgX1 antagonist | RGS4 act | RGS4 block valid | RGS4 uninduced | RGS4 inh ctr2 | others
COc1ccc(-c2csc(N=C(N)N)n2)cc1 | i | i | i | i | i | · | · | ·
Cc1c(-c2nc(N)nc(Nc3ccccc3F)n2)oc2ccccc12 | i | 16.5* | i | i | i | · | i | i | MrgX1 allo conf=58.5%*;HEK293 Ca flux=i;HEK293 Ca counter=i;HEK293 Ca cntr2=i
CC(C)c1ccccc1OCCCCN1CCCCC1 | i | i | i | i | i | · | · | ·
Cc1nn2c3c(cnc2c1-c1ccccc1)C(=O)CC(c1ccco1)C3 (centres undefined) | i | i | i | i | i | · | · | ·
CN(C)S(=O)(=O)c1cccc(C(=O)OCC(=O)NCc2ccccc2)c1 | i | i | i | i | i | · | · | ·
O=C(N/N=C/C(Br)=C/c1ccccc1)c1n[nH]c2c1CCC2 | i | i | 5.06* | i | i | 18.5%* | i | i

From PubChem BioAssay
